Assays:
[1] = system: Fruit; experiment: Drug residues in Citrus sinensis cvs. Valencia late (Valencia oranges) at 400 mg/L treated for 1 min at 40 degC postharvest measured immediately post-drug treatment in presence of 1% SBC by GC analysis; format: ADME
How it was run: (§1)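 'Valencia' oranges were dipped 1 min in TBZ at 600 mg/L (20 °C, ±0.5, 1 or 2% wt/vol SBC), 400 mg/L (40 °C, ±SBC) or 200 mg/L (50 °C, alone), then air-dried. They were sampled at 0, 10 and 20 days at 17 °C. Peel of five fruit was frozen, and 5 g of homogenate was extracted with ethyl acetate/hexane (1/1) plus NaCl. The extract was dried under N2, taken up in acetone and analysed by GC. Results are mg/kg on a whole-fruit basis.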

[2] = system: Fruit; experiment: Drug residues in Citrus sinensis cvs. Valencia late (Valencia oranges) at 600 mg/L treated for 1 min at 20 degC postharvest measured after 10 days of storage at 17 degC in presence of 2% SBC by GC analysis; format: ADME; how it was run: as §1

Work on `c1ccc2[nH]c(-c3cscn3)nc2c1` [THIABENDAZOLE] yielded a Drug uptake [1] of 0.75 mg/kg and a Drug uptake [2] of 1.23 mg/kg.
